Results taken from ChEMBL document CHEMBL4257584, “Sterol 14α-Demethylase Structure-Based Optimization of Drug Candidates for Human Infections with the Protozoan Trypanosomatidae” (J Med Chem, 2018).
pEC50, pKd: −log10 of the molar value. Activity calls are given as the source filed them. The calls are words filed in the database; no cut-off is given here.

Legend:
Trypanosoma cruzi [1] = experiment: Antiparasitic activity against GFP-expressing Trypanosoma cruzi Y amastigote formss infected in cardiomyocytes assessed as reduction in rate of parasite multiplication within infected cardiomyocytes measured at 72 hrs post infection by fluorescence microscopy; assay type: functional, organism-based
Summary of the method: (§1)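 GFP-expressing trypomastigotes (Tulahuen or Y strain) infect cardiomyocyte monolayers at 10 parasites per cell, in DMEM + 10% FBS. Unbound parasites are washed off. At 24 h of infection, inhibitors at 0.5–25 nM in DMSO/DMEM are added and cultured 48 h. Read-out is at 72 h post-infection as GFP fluorescence (RFU) after PBS wash; microscopy uses paraformaldehyde fixation, DAPI and phalloidin stain. Triplicate.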

[2] = target: Putative lanosterol 14-alpha-demethylase (Leishmania infantum, UniProt A2TEF2); experiment: Binding affinity to Leishmania infantum CYP51 expressed in Escherichia coli
Summary of the method: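 Purified E. coli-expressed L. infantum CYP51 at 0.5 μM is titrated with ligand at 0.1–1 μM in 5 cm path cuvettes. Difference-spectrum absorbance change Δ(A430−A411) is plotted against ligand concentration. Apparent Kd comes from a Morrison (quadratic) tight-binding fit by nonlinear regression.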

[3] = target: Sterol 14-alpha demethylase (Trypanosoma cruzi (strain CL Brener), UniProt Q7Z1V1); experiment: Binding affinity to Trypanosoma cruzi Y CYP51A expressed in Escherichia coli
Summary of the method: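 Recombinant CYP51A from Y strain T. cruzi, expressed in E. coli and purified, titrated spectrally at 0.5 μM P450 in 5 cm path cuvettes with ligand over 0.1–1 μM. Type of absorbance change in difference spectra Δ(A430-A411) plotted against ligand concentration. Apparent Kd obtained by fitting to the Morrison quadratic tight-binding equation by nonlinear regression.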

Trypanosoma cruzi [4] = experiment: Antiparasitic activity against GFP-expressing Trypanosoma cruzi Tulahuen amastigote formss infected in cardiomyocytes assessed as reduction in rate of parasite multiplication within infected cardiomyocytes measured at 72 hrs post infection by fluorescence microscopy; assay type: functional, organism-based; summary of the method: as §1
[5] = Drug uptake in BALB/c mouse liver at 25 mg/kg, po via gavage measured after 4 hrs post dose by […]; assay type: ADME, organism-based; settings: read-out: Drug uptake
Summary of the method: (§2)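 BALB/c mice get a single oral gavage dose of 25 mg/kg; tissues are collected 4 h post-dose. About 100 mg tissue is diluted 5-fold in PBS and homogenized. Homogenate is extracted as for plasma (ketoconazole internal standard, acetonitrile extraction) and quantified by HPLC-UV at 291 nm, 0.1 μM detection limit, n=2.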

[6] = Plasma concentration in BALB/c mouse assessed as time until the compound becomes undetectable at 25 mg/kg, po via gavage […]; assay type: ADME, organism-based; settings: in vivo
Summary of the method: (§3)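 Single oral gavage dose of 25 mg/kg in BALB/c mice; blood sampled at 1, 2, 4, 6, 10, 16, 24 h. Plasma is diluted in PBS with ketoconazole internal standard, extracted with 80% acetonitrile, dried and redissolved. Analysed by reversed-phase HPLC with UV at 291/250 nm, 0.1 μM detection limit. Lifetime is time until undetectable.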

[7] = Intrinsic clearance in human liver microsomes at 1 uM preincubated for 5 mins followed by NADPH addition and measured after 45 mins by LC/MS/MS analysis; assay type: ADME, microsome; settings: read-out: CLH
[8] = Half life in Sprague-Dawley rat liver microsomes at 1 uM preincubated for 5 mins followed by NADPH addition and measured by LC/MS/MS analysis; assay type: ADME, microsome; settings: microsomes, 1 µM
[9] = Lipophilicity, log P of the compound; assay type: physicochemical; settings: octanol/water
[10] = Intrinsic clearance in Sprague-Dawley rat liver microsomes at 1 uM preincubated for 5 mins followed by NADPH addition and measured after 45 mins by LC/MS/MS analysis; assay type: ADME, microsome; settings: read-out: CLH
[11] = Drug uptake in BALB/c mouse lungs at 25 mg/kg, po via gavage measured after 4 hrs post dose by […]; assay type: ADME, organism-based, Lung; settings: read-out: Drug uptake; summary of the method: as §2
[12] = Hepatic clearance in Sprague-Dawley rat liver microsomes at 1 uM preincubated for 5 mins followed by NADPH addition and measured after 45 mins by LC/MS/MS analysis; assay type: ADME, microsome
Summary of the method: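 Pooled liver microsomes at 0.5 mg/mL: human (mixed gender), male Sprague-Dawley rat, or male CD-1 mouse, with test compound at 1 μM, triplicate. In vitro t1/2 is scaled to CLint (45 mg microsomes/g liver; 45 g liver/kg scaling factor). CLhep uses well-stirred model with hepatic blood flow 21 (human), 70 (rat), 90 (mouse) mL/min/kg.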

[13] = Drug uptake in BALB/c mouse blood at 25 mg/kg, po via gavage measured after 4 hrs post dose by […]; assay type: ADME, organism-based; settings: read-out: Drug uptake; summary of the method: as §2
[14] = Half life in CD1 mouse liver microsomes at 1 uM preincubated for 5 mins followed by NADPH addition and measured by LC/MS/MS analysis; assay type: ADME, microsome; settings: mouse, microsomes, 1 µM
[15] = Drug uptake in BALB/c mouse heart at 25 mg/kg, po via gavage measured after 4 hrs post dose by […]; assay type: ADME, organism-based; settings: read-out: Drug uptake; summary of the method: as §2
[16] = Drug uptake in BALB/c mouse spleen at 25 mg/kg, po via gavage measured after 4 hrs post dose by […]; assay type: ADME, organism-based; settings: read-out: Drug uptake; summary of the method: as §2
[17] = Half life in human liver microsomes at 1 uM preincubated for 5 mins followed by NADPH addition and measured by LC/MS/MS analysis; assay type: ADME, microsome; settings: microsomes, 1 µM
[18] = Drug uptake in BALB/c mouse brain at 25 mg/kg, po via gavage measured after 4 hrs post dose by […]; assay type: ADME, organism-based; settings: read-out: Drug uptake; summary of the method: as §2
[19] = Intrinsic clearance in CD1 mouse liver microsomes at 1 uM preincubated for 5 mins followed by NADPH addition and measured after 45 mins by LC/MS/MS analysis; assay type: ADME, microsome; settings: read-out: CLH
[20] = Hepatic clearance in human liver microsomes at 1 uM preincubated for 5 mins followed by NADPH addition and measured after 45 mins by LC/MS/MS analysis; assay type: ADME, microsome
[21] = Hepatic clearance in CD1 mouse liver microsomes at 1 uM preincubated for 5 mins followed by NADPH addition and measured after 45 mins by LC/MS/MS analysis; assay type: ADME, microsome
[22] = Maximum plasma concentration in BALB/c mouse at 25 mg/kg, po via gavage by […]; assay type: ADME, organism-based; parameters: dose 25 mg/kg, route oral; summary of the method: as §3
[23] = target: Sterol 14-alpha demethylase (Trypanosoma cruzi (strain CL Brener)) (UniProt Q7Z1V1); experiment: Inhibition of Trypanosoma cruzi Y CYP51 expressed in Escherichia coli using [3-3H]-eburicol as substrate after 60 mins by LC-MS analysis
Summary of the method: (§4)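 Reconstituted reaction: 1 μM purified CYP51, 2 μM T. brucei NADPH-P450 reductase, 100 μM dilauroylphosphatidylcholine, isocitrate dehydrogenase/isocitrate regeneration, 50 mM K phosphate pH 7.2, 10% glycerol. [3-3H]sterol substrate at 50 μM final (eburicol for T. cruzi; obtusifoliol for T. brucei and L. infantum) with inhibitor at 1.1 μM final. Preincubate 60 s at 37 °C, start with 100 μM NADPH, run 60 min, EtOAc extraction. Gives % inhibition of 14α-demethylation, triplicate, mean ± SD.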

[24] = target: Putative lanosterol 14-alpha-demethylase (Leishmania infantum) (UniProt A2TEF2); experiment: Inhibition of Leishmania infantum CYP51 expressed in Escherichia coli using [3-3H]-obtusifoliol as substrate after 60 mins by LC-MS analysis; summary of the method: as §4
[25] = target: Lanosterol 14-alpha-demethylase (Trypanosoma brucei brucei (strain 927/4 GUTat10.1)) (UniProt Q385E8); experiment: Inhibition of Trypanosoma brucei […] CYP51 expressed in Escherichia coli using [3-3H]-obtusifoliol as substrate after 60 mins by LC-MS analysis; summary of the method: as §4
Sequence of Lanosterol 14-alpha-demethylase (Trypanosoma brucei brucei (strain 927/4 GUTat10.1)) (Q385E8 1-481): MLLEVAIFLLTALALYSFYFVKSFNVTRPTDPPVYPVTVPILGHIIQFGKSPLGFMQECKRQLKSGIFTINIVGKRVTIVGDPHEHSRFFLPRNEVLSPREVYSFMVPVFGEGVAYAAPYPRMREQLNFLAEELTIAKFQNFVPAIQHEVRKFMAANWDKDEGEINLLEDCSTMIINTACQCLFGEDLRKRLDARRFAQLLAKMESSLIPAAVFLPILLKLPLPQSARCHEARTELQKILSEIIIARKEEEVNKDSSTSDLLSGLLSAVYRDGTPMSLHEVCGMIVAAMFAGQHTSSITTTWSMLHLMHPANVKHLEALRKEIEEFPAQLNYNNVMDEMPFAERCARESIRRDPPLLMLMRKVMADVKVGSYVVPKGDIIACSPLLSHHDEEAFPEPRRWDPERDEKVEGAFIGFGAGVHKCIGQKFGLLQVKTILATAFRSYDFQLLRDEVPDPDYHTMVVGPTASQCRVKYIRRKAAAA

Sequence of Putative lanosterol 14-alpha-demethylase (A2TEF2 whole entry): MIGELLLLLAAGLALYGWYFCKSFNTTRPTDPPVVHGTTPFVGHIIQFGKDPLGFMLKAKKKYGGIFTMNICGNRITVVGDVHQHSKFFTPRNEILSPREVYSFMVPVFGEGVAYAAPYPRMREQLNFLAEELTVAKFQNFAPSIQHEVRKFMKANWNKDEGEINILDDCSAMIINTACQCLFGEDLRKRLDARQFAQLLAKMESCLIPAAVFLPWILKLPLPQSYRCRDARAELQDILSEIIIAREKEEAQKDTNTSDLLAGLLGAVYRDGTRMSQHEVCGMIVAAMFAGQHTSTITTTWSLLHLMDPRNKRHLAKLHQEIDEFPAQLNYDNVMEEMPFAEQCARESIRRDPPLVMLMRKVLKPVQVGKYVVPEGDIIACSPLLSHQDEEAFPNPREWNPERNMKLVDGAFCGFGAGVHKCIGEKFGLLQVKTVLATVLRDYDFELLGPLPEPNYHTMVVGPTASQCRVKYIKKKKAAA
Sequence of Sterol 14-alpha demethylase (Q7Z1V1 whole entry): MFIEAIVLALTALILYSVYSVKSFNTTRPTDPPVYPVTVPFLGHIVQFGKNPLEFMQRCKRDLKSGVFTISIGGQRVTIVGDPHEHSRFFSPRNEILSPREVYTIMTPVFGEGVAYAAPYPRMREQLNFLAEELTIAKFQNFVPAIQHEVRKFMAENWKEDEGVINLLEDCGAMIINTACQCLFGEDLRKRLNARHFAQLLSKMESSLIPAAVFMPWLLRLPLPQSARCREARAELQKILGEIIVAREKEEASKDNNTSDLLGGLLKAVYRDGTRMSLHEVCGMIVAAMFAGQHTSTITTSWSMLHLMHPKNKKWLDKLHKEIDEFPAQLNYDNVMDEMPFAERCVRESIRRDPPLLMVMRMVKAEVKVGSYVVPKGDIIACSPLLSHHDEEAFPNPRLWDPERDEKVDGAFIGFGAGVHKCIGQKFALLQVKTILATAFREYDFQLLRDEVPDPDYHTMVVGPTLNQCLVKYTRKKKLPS
Sequence of Putative lanosterol 14-alpha-demethylase (Leishmania infantum) (A2TEF2 1-480): as the sequence (A2TEF2 whole entry) above
Sequence of Sterol 14-alpha demethylase (Trypanosoma cruzi (strain CL Brener)) (Q7Z1V1 whole entry, looked up): as the sequence (Q7Z1V1 whole entry) above

## O=C(N[C@@H](Cn1ccnc1)c1ccc(Cl)cc1Cl)c1ccc(-c2nnc(-c3ccccc3)o2)cc1
Trypanosoma cruzi [1]
  pEC50: 8.40
[2]
  pKd: 8.70
[3]
  pKd: 8.08
Trypanosoma cruzi [4]
  pEC50: 8.89

## O=C(N[C@@H](Cn1ccnc1)c1ccc(-c2ccc(F)cc2)cc1Cl)c1ccc(-c2nnc(-c3ccccn3)o2)cc1
[5]
  concentration at 4 h: 3 µM
[6]
  Time: 10 h
[7]
  CLint scaled at 1 µM: 22.3 mL/min/kg
[8]
  t1/2: 95 min
[9]
  logP: 4.93
[10]
  CLint scaled at 1 µM: 29.7 mL/min/kg
[11]
  concentration at 4 h: 0.6 µM
[12]
  CLhep predicted at 1 µM: 20.8 mL/min/kg
[13]
  concentration at 4 h: 1 µM
[14]
  t1/2: 52 min
[15]
  concentration at 4 h: 0.1 µM
[16]
  concentration at 4 h: 2 µM
[17]
  t1/2: 56 min
[18]
  concentration at 4 h: 0.1 µM
[19]
  CLint scaled at 1 µM: 105 mL/min/kg
[20]
  CLhep predicted at 1 µM: 10.8 mL/min/kg
[21]
  CLhep predicted at 1 µM: 48.4 mL/min/kg
[22]
  Cmax: 5 µM

## O=C(N[C@@H](Cn1ccnc1)c1ccc(Cl)cc1Cl)c1ccc(-c2nnc(-c3ccc(OCC(F)(F)F)cc3F)o2)cc1
[23]
  inhibition: Active
[5]
  concentration at 4 h: 32 µM
[24]
  inhibition: Active
[6]
  Time: 6 h
[8]
  t1/2: 48 min
[11]
  concentration at 4 h: 38 µM
[13]
  concentration at 4 h: 3 µM
[15]
  concentration at 4 h: 6 µM
[25]
  inhibition: Active
[16]
  concentration at 4 h: 6 µM
[18]
  concentration at 4 h: 0.15 µM
[22]
  Cmax: 7 µM

## [2H]c1c([2H])c([2H])c(-c2ccc([C@H](Cn3ccnc3)NC(=O)c3ccc(-c4nnc(-c5ccccc5)o4)cc3)c(Cl)c2)c([2H])c1[2H]
[5]
  concentration at 4 h: 17 µM
[6]
  Time: < 16 h
[7]
  CLint scaled at 1 µM: 21.2 mL/min/kg
[8]
  t1/2: 22 min
[10]
  CLint scaled at 1 µM: 131 mL/min/kg
[11]
  concentration at 4 h: 26 µM
[12]
  CLhep predicted at 1 µM: 45.6 mL/min/kg
[13]
  concentration at 4 h: 4 µM
[14]
  t1/2: 25 min
[15]
  concentration at 4 h: 3 µM
[16]
  concentration at 4 h: 3 µM
[17]
  t1/2: 58 min
[18]
  concentration at 4 h: 0.2 µM
[19]
  CLint scaled at 1 µM: 220 mL/min/kg
[20]
  CLhep predicted at 1 µM: 10.6 mL/min/kg
[21]
  CLhep predicted at 1 µM: 63.9 mL/min/kg
[22]
  Cmax: 15 µM

## O=C(N[C@@H](Cn1ccnc1)c1cnc(-c2ccc(F)cc2)cc1Cl)c1ccc(-c2nnc(-c3ccccc3)o2)cc1
[9]
  logP: 4.93

## O=C(N[C@@H](Cn1ccnc1)c1ccc(-c2ccc(F)cc2)cc1F)c1ccc(-c2nnc(-c3ccccc3)o2)cc1
[5]
  concentration at 4 h: 34 µM
Trypanosoma cruzi [1]
  pEC50: 8.82
[2]
  pKd: 8.08
[7]
  CLint scaled at 1 µM: 29.9 mL/min/kg
[8]
  t1/2: 158 min
[9]
  logP: 5.44
[10]
  CLint scaled at 1 µM: 17.7 mL/min/kg
[11]
  concentration at 4 h: 74 µM
[12]
  CLhep predicted at 1 µM: 14.2 mL/min/kg
[13]
  concentration at 4 h: 22 µM
[3]
  pKd: 8.17
[14]
  t1/2: 38 min
[15]
  concentration at 4 h: 16 µM
[16]
  concentration at 4 h: 21 µM
[17]
  t1/2: 42 min
[18]
  concentration at 4 h: 1 µM
Trypanosoma cruzi [4]
  pEC50: 9.00
[19]
  CLint scaled at 1 µM: 145 mL/min/kg
[20]
  CLhep predicted at 1 µM: 12.3 mL/min/kg
[21]
  CLhep predicted at 1 µM: 55.6 mL/min/kg
[22]
  Cmax: 24 µM

## O=C(N[C@@H](Cn1ccnc1)c1ccc(-c2ccc(F)cc2)cc1Cl)c1ccc(-c2nnc(-c3ccccc3)o2)cc1
[5]
  concentration at 4 h: 20 µM
[6]
  Time: 16 h
[7]
  CLint scaled at 1 µM: 13.9 mL/min/kg
[8]
  t1/2: 79 min
[10]
  CLint scaled at 1 µM: 35.5 mL/min/kg
[11]
  concentration at 4 h: 18 µM
[12]
  CLhep predicted at 1 µM: 23.6 mL/min/kg
[13]
  concentration at 4 h: 12 µM
[14]
  t1/2: 91 min
[15]
  concentration at 4 h: 3 µM
[16]
  concentration at 4 h: 6 µM
[17]
  t1/2: 90 min
[18]
  concentration at 4 h: 0.2 µM
[19]
  CLint scaled at 1 µM: 59.8 mL/min/kg
[20]
  CLhep predicted at 1 µM: 8.35 mL/min/kg
[21]
  CLhep predicted at 1 µM: 35.9 mL/min/kg
[22]
  Cmax: 13 µM
